The nature of data set [1]: Cytotoxicity against human SW707 cells after 72 hrs by crystal violet staining method. The class given is ADME, cell-based. As to conditions: SW707, 72 h.
The subject of the next data set is CAPAN-1. Kind of data set: Cytotoxicity against human Capan1 cells after 72 hrs by crystal violet staining method. The class given is ADME, cell-based. Particulars: CAPAN-1, 72 h.
A further data set deals with Ca-Ski. Kind of data set: Cytotoxicity against human CaSki cells after 72 hrs by crystal violet staining method. The class given is ADME, cell-based.
The subject of another data set is Calu-6. Description: Cytotoxicity against human Calu6 cells after 72 hrs by crystal violet staining method. The class given is ADME, cell-based. Particulars: Calu-6, 72 h.
The test system of another data set is MeWo. Kind of data set: Cytotoxicity against human MeWo cells after 72 hrs by crystal violet staining method. The class given is ADME, cell-based.
Another data set concerns A-431. Description: Cytotoxicity against human A431 cells after 72 hrs by crystal violet staining method. The class given is ADME, cell-based. Particulars: A-431, 72 h.
Data set [2] can be described thus: Cytotoxicity against human Flow 2002 cells after 72 hrs by crystal violet staining method. The class given is ADME, cell-based. As to conditions: Flow 2002, 72 h.
For the next data set, the system named is HaCaT. Kind of data set: Cytotoxicity against human HaCaT cells after 72 hrs by crystal violet staining method. The class given is ADME, cell-based.
In data set [3] the test system is Staphylococcus aureus. Kind of data set: microbe, parasite or virus in culture. The class given is functional. Particulars: NCTC 10442.
For data set [4], the system named is Staphylococcus aureus. Description: microbe, parasite or virus in culture. The class given is functional. As to conditions: ATCC 25923.
The nature of data set [5]: Inhibition of Staphylococcus aureus MurA2 expressed in Escherichia coli BL21(lambdaDE3) using UNAG and PEP as substrate incubated for 10 mins prior to PEP addition measured after 60 mins by spectrophotometric analysis.
Data set [6] in a line: Inhibition of Pseudomonas aeruginosa MurA expressed in Escherichia coli BL21(lambdaDE3) using UNAG and PEP as substrate incubated for 10 mins prior to PEP addition measured after 60 mins by spectrophotometric analysis.
Data set [7] addresses UDP-N-acetylglucosamine 1-carboxyvinyltransferase (Escherichia coli K-12, UniProt P0A749, C115D). Kind of data set: Inhibition of Escherichia coli MurA C115D mutant expressed in Escherichia coli BL21(lambdaDE3) using UNAG and PEP as substrate incubated for 10 mins prior to PEP addition measured after 60 mins by spectrophotometric analysis.
For data set [8], the target named is UDP-N-acetylglucosamine 1-carboxyvinyltransferase (Escherichia coli K-12, UniProt P0A749). Kind of data set: Inhibition of Escherichia coli MurA expressed in Escherichia coli BL21(lambdaDE3) using UNAG and PEP as substrate incubated for 10 mins prior to PEP addition measured after 60 mins by spectrophotometric analysis.
The next data set has as its system Pseudomonas aeruginosa. Description: microbe, parasite or virus in culture. The class given is functional. Particulars: ATCC 27853.
Data set [9] deals with Escherichia coli. Kind of data set: microbe, parasite or virus in culture. The class given is functional. Particulars: ATCC 25922.
A short description of data set [10]: Induction of GSSG formation in citrate buffer at 100 uM by RP-LC/MS analysis.
Data set [11] can be described thus: Induction of GSH-adduct formation in citrate buffer at100 uM by RP-LC/MS analysis. As to conditions: 100 µM.
For the next data set, the system named is Dengue virus. As to conditions: at 50 µM.
In data set [12] the target is Prothrombin (Homo sapiens) (UniProt P00734). As to conditions: at 25 µM.
The target in data set [13] is Methionine aminopeptidase 2 (Homo sapiens) (UniProt P50579). Particulars: at 10 µM.
Data set [14] concerns the target Methionine aminopeptidase 1 (Homo sapiens) (UniProt P53582). As to conditions: at 10 µM.
Data set [15] concerns Escherichia coli. Particulars: at 10 µM.
A short description of data set [16]: Half life of the compound in citrate buffer at pH 6.
Data set [17] in a line: Half life of the compound in tris buffer at pH 7.8.
A short description of data set [18]: Cytotoxicity against human lymphoblastoid cells assessed as cell vaibility at 46 uM. The class given is cell-based. As to conditions: read-out: Activity.
Data set [19] deals with UDP-N-acetylglucosamine 1-carboxyvinyltransferase (Escherichia coli K-12), P0A749 [C115D]. Description: Inhibition of Escherichia coli MurA C115D mutant expressed in Escherichia coli BL21(lambdaDE3) using UNAG and PEP as substrate at 50 to 500 uM incubated for 30 mins by 2,2'-dithiopyridine based spectrophotometric analysis. The method, boiled down:
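MurA (wild-type or C115D) was incubated with test compound at an equimolar ratio or 10-fold excess in 50 mM Tris pH 7.8 at room temperature for 30 min. 2,2'-Dithiodipyridine was then added in 0.5 M citrate pH 4 with 6 M urea for 30 min and quenched with 4% TFA. 2-Thiopyridone was measured by HPLC at 342 nm against a compound-free control.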

The target of data set [20] is UDP-N-acetylglucosamine 1-carboxyvinyltransferase (Escherichia coli K-12) (UniProt P0A749). Particulars: 100 nM.
Data set [21] has the same target. Particulars: 200 nM.

Consider six compounds from ChEMBL document CHEMBL2331445, “Chemical, biochemical and microbiological properties of a brominated nitrovinylfuran with broad-spectrum antibacterial activity” (Bioorg Med Chem, 2013).

Values after ≈ are worked out from the molar mass of the structure shown. Active and inactive are the calls of the source. The calls are words filed in the database; no cut-off is given here.

UDP-N-acetylglucosamine 1-carboxyvinyltransferase (Escherichia coli K-12, UniProt P0A749, C115D), sequence (P0A749 whole entry C115D): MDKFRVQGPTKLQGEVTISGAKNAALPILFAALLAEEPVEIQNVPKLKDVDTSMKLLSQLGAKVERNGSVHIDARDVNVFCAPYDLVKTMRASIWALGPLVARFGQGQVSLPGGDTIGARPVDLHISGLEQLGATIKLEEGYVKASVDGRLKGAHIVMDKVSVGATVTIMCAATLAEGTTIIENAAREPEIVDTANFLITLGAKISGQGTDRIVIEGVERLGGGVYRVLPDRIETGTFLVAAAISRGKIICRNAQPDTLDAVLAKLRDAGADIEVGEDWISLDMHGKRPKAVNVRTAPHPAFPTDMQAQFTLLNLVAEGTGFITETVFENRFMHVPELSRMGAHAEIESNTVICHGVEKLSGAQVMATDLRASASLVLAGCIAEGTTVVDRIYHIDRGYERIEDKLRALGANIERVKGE
UDP-N-acetylglucosamine 1-carboxyvinyltransferase (Escherichia coli K-12, UniProt P0A749), sequence (P0A749 whole entry): as the sequence (P0A749 whole entry C115D) above, with D115C counted along it
Methionine aminopeptidase 2 (Homo sapiens), sequence (P50579 2-478 limits assumed): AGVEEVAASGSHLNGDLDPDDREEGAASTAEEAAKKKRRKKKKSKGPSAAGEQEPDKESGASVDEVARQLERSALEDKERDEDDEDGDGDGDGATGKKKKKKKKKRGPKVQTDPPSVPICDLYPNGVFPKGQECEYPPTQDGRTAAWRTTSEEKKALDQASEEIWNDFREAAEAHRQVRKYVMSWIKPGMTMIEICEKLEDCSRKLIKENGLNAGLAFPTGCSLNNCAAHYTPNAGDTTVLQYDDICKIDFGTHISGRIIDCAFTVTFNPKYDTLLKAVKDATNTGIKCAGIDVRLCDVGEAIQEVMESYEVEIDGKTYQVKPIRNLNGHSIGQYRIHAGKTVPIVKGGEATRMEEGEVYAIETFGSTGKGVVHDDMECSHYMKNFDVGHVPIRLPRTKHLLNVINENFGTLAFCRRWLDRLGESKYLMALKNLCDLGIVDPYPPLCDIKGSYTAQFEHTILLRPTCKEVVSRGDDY
UDP-N-acetylglucosamine 1-carboxyvinyltransferase (Escherichia coli K-12), sequence (P0A749 whole entry): as the sequence (P0A749 whole entry C115D) above, with D115C counted along it
UDP-N-acetylglucosamine 1-carboxyvinyltransferase (Escherichia coli K-12), P0A749 [C115D], sequence (P0A749 whole entry C115D): as the sequence (P0A749 whole entry C115D) above

With `O=Cc1ccc(Br)o1`, the IC50 (in data set [1]; in the data set with CAPAN-1; in the data set with Ca-Ski; in the data set with Calu-6; in the data set with MeWo; in the data set with A-431) was not below 100 µM throughout. Besides, the half-inhibitory concentration (IC50) was not below 100 µM in data set [2]; not below 100 µM in the data set with HaCaT; “Not Active” in data set [5]; “Not Active” in data set [6]; “Not Active” in data set [7]; “Not Active” in [8]. For the same compound, the MIC in the data set with Staphylococcus aureus [3], in the data set with Staphylococcus aureus [4], against Pseudomonas aeruginosa and against Escherichia coli [9] was more than 32 µg/mL in each case. The outcome in data set [10] and in [11] was Active. Also, the inhibition result (in the data set with Dengue virus; in data set [12]; in data set [13]; in [14]; in the data set on Escherichia coli [15]) was “inactive” each time.

Turning to `C=C1C(=O)O[C@@H]2/C=C(\CO)CC/C=C(\C)C[C@H](OC(=O)C(=C)[C@H](O)CO)[C@@H]12` [CNICIN], the IC50 was not below 100 µM in [1]; 93 µM with CAPAN-1; not below 100 µM with Ca-Ski; 44 µM with Calu-6; not below 100 µM in the data set on MeWo; 27 µM in the data set with A-431. For the same compound, the IC50 in data set [2] was 82 µM; in the data set with HaCaT, 80 µM; in data set [5] (read-out: IC50), 20.4 µM; in data set [6] (read-out: IC50) it was 10.3 µM; in [7], “Not Active”. The MIC against Staphylococcus aureus [3], against Staphylococcus aureus [4], in the data set on Pseudomonas aeruginosa and against Escherichia coli [9] was more than 32 µg/mL each time. Moreover, the inhibition entry (with Dengue virus; in data set [12]; in [14]; in the data set with Escherichia coli [15]) was “inactive” in each case. In addition, the inhibition in [13] stood at 9%.

As for `O=[N+]([O-])CBr` [BROMO(NITRO)METHANE], the IC50 in data set [1] came out at 73 µM; with CAPAN-1 it was 69 µM; in the data set on Ca-Ski, 99 µM; in the data set with Calu-6, 23 µM; with MeWo, 40 µM; with A-431, 38 µM. In addition, the IC50 in [2] stood at 14 µM; in the data set with HaCaT it was 25 µM; in data set [5] (read-out: IC50), 6.2 µM; in data set [6] (read-out: IC50), 4 µM; in data set [7] (read-out: IC50), 7.8 µM; in [8] (read-out: IC50) it was 4.6 µM. The MIC against Staphylococcus aureus [3] was 2 µg/mL (≈ 14.3 µM); against Staphylococcus aureus [4], 2 µg/mL (≈ 14.3 µM); with Pseudomonas aeruginosa it was 0.5 µg/mL (≈ 3.57 µM); in the data set on Escherichia coli [9] it was 1 µg/mL (≈ 7.15 µM). Further, the results for the Activity entry in data set [10] and in data set [11] were “Not Active” and “Active”, respectively. The inhibition entry (in the data set on Dengue virus; in [12]; in [14]) was “inactive” each time. Moreover, the inhibition in data set [13] was 22%; in the data set with Escherichia coli [15] it was 85%.

As to `C[N+](=O)[O-]` [NITROMETHANE], the IC50 (in [1]; in the data set on CAPAN-1; in the data set on Ca-Ski; with Calu-6; in the data set on MeWo; in the data set on A-431) was not below 100 µM in each case. Moreover, the IC50 in data set [2] was not below 100 µM; in the data set with HaCaT, not below 100 µM; in [5] it was “Not Active”; in data set [6], “Not Active”; in data set [7] it was “Not Active”; in [8] it was “Not Active”. The MIC with Staphylococcus aureus [3] is more than 32 µg/mL; against Staphylococcus aureus [4], 8 µg/mL (≈ 131 µM); in the data set with Pseudomonas aeruginosa, 8 µg/mL (≈ 131 µM); with Escherichia coli [9], 32 µg/mL (≈ 524 µM). Moreover, the inhibition entry (in the data set with Dengue virus; in [12]; in data set [13]; in data set [14]; in the data set on Escherichia coli [15]) was “inactive” in each case.

Consider `O=[N+]([O-])/C=C/c1ccc(Br)o1`, for which the IC50 in data set [1] was 22 µM; with CAPAN-1, 19 µM; with Ca-Ski it was 18 µM; with Calu-6, 5 µM; in the data set on MeWo, 21 µM; in the data set on A-431 it was 12 µM. The IC50 was 6 µM in data set [2]; 15 µM in the data set on HaCaT; 20.7 µM in [5] (read-out: IC50); 20.3 µM in data set [6] (read-out: IC50); 23.8 µM in data set [7] (read-out: IC50); 27.3 µM in data set [8] (read-out: IC50). The MIC amounted to 2 µg/mL (≈ 9.17 µM) against Staphylococcus aureus [3], 2 µg/mL (≈ 9.17 µM) with Staphylococcus aureus [4], 4 µg/mL (≈ 18.3 µM) in the data set on Pseudomonas aeruginosa and 2 µg/mL (≈ 9.17 µM) with Escherichia coli [9]. Besides, the Activity entry in data set [10] was “Active”; in data set [11], “Not Active”. For the same compound, the results for the half-life in data set [16] and in data set [17] were 116 h and 58 h, respectively. Moreover, the viability at 46 µM in data set [18] is more than 70%. For the same compound, the inhibition in the data set with Dengue virus is 26%; in [12], 19%; in [13], 7%; in the data set with Escherichia coli [15], 30%. The inhibition result in data set [14] is “inactive”.

As to `C[C@@H]1O[C@@H]1P(=O)(O)O` [FOSFOMYCIN], the IC50 (in [1]; in the data set on CAPAN-1; in the data set with Ca-Ski; with Calu-6; in the data set with MeWo; in the data set with A-431) was not below 100 µM throughout. In addition, the IC50 in [2] was not below 100 µM; in the data set with HaCaT, not below 100 µM; in data set [5] (read-out: IC50) it was 1.1 µM; in [6] (read-out: IC50), 10.5 µM; in data set [7], “Not Active”; in data set [8] (read-out: IC50) it was 0.1 µM. In addition, the MIC in the data set on Staphylococcus aureus [3] was 4 µg/mL (≈ 29 µM); with Staphylococcus aureus [4] it was 4 µg/mL (≈ 29 µM); in the data set with Pseudomonas aeruginosa it was 1 µg/mL (≈ 7.24 µM); against Escherichia coli [9] it was 2 µg/mL (≈ 14.5 µM). For the same compound, the inhibition result (in data set [19]; with Dengue virus; in data set [12]; in data set [13]; in [14]; in the data set with Escherichia coli [15]) was “inactive” throughout. In addition, in data set [21], the inhibition result is “inactive”. The inhibition entry in data set [20] is “tde”.

What is called IC50 is the concentration needed to halve the response being measured. For orientation: inhibition means how much of the control response was suppressed. As usually defined, the half-life is the time in which the quantity being followed falls by half. A lower half-life goes with fast loss.
